For 1 molecule, inhibition results are on record in ChEMBL document CHEMBL4014339, “Discovery of 1,4-Benzodiazepine-2,5-dione (BZD) Derivatives as Dual Nucleotide Binding Oligomerization Domain Containing 1/2 (NOD1/NOD2) Antagonists Sensitizing Paclitaxel (PTX) To Suppress Lewis Lung Carcinoma (LLC) Growth in Vivo” (J Med Chem, 2017).

Calls of active or inactive are those of the source. The calls are words filed in the database; no cut-off is given here.

In test [1] the target is T1, Nucleotide-binding oligomerization domain-containing protein 2 (Homo sapiens, UniProt Q9HC29). The test is described as follows: Inhibition of NOD2 in human PBMC-derived macrophages assessed as reduction in MDP-stimulated IL6 mRNA expression at 10 uM preincubated for 1 hr followed by MDP stimulation for 90 mins by RT-qPCR analysis. In outline:
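Human CD14+ monocytes from donor PBMC, differentiated 7 days with M-CSF 20 ng/mL to macrophages; 1.0 × 10^6 cells pretreated 1 h with compound (final 0.1% DMSO), then C12-iE-DAP 500 ng/mL or MDP 5 μg/mL for 90 min. IL-6/TNF-α mRNA by qRT-PCR, normalized to GAPDH; stimulated response set to 100%.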

The target of test [2] is T1, Nucleotide-binding oligomerization domain-containing protein 2. Description: Inhibition of human NOD2 expressed in HEK293 cells assessed as reduction in MDP-stimulated IL8 secretion preincubated with compound followed by MDP stimulation measured after 24 hrs by ELISA. It counts as cell-based. (In general: An ELISA detects its analyte on a solid surface through an enzyme-linked reagent.)

T1 sequence (Q9HC29 whole entry, the tested form may be a part): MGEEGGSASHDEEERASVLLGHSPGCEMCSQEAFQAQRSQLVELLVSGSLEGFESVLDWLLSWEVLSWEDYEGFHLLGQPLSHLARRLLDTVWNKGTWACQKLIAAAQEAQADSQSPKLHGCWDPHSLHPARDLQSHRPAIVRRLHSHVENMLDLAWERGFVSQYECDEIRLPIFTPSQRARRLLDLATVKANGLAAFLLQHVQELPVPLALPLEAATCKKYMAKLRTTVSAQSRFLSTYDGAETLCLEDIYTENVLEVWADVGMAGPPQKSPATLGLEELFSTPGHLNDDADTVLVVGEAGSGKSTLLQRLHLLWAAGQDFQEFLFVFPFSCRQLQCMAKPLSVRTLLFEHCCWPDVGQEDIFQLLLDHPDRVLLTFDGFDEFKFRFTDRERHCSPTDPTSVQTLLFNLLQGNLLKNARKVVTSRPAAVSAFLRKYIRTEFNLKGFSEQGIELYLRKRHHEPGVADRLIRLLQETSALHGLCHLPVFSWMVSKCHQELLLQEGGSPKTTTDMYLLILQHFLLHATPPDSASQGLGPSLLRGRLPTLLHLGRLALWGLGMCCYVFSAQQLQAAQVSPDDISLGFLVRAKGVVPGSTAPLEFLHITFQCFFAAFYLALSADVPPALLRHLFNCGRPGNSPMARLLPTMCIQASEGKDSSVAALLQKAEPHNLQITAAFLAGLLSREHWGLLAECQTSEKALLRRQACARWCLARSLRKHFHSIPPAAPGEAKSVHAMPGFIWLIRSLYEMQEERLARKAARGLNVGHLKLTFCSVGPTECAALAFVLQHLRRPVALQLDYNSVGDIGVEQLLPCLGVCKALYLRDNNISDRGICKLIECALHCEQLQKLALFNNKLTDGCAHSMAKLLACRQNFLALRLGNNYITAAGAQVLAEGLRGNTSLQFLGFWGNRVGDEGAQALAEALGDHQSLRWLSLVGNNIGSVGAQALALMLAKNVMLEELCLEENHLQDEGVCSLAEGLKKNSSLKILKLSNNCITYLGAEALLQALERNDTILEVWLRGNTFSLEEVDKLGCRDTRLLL

Turning to `CCCNC(=O)CC[C@H]1NC(=O)c2cc(Oc3cccc(N(C)C)c3)c(NC(=O)COCc3ccccc3)cc2NC1=O`, in test [1], the inhibition result was “Active”. Further, the inhibition entry in test [2] is “Dose-dependent effect”.
